High-throughput results from PubChem BioAssay.
Rows were chosen to be rich in hits. Some 2.3% of all compounds tested hit in one or more screens of this group.
Tn7 DDE FP – DD(E)-Tn7 binding inhibition, primary FP screen; inhibition, % at 8.3 µM; 370,000 compounds, 0.13% hits; FP displacement of FITC-Tn7 peptide from fibrin DD(E); 0% = median of compound wells per plate; AID 720508;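 active means inhibition above the mean of compounds falling within the control limits plus 3 SD of them, cut at about 14% in these data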;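 further: 0% = plate median of compound wells and 100% = 10 µM Aha-Tn7 peptide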
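assay system = human clot-derived fibrin DD(E) complex | quantity = Fibrin-DD(E) at 2 µM final | timing = 10 min preincubation, 3 h with tracer, room temperature | signal = fluorescence polarization | measure = percent inhibition | benchmarks = high control wells with 10 µM unlabelled Aha-Tn7 peptide (full inhibition) | replicates = singlicate testing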
ADAM17 inh – inhibitors of human ADAM17; 370,000 compounds, 0.83% hits; inhibition, % at 6.95 µM; recombinant ADAM17, EDANS/DABCYL FRET peptide cleavage; P78536;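 active means inhibition above the mean of compounds lying between control limits plus 3 SD, set per campaign, cut at about 8.5% in these data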;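 further: 0% = DMSO-only wells as the low control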
Tn6 DDE FP – disrupts Tn6 cyclic peptide binding to fibrin D-Dimer-E complex | inhibition, % at 8.3 µM | P02675 | 370,000 compounds, 0.21% hits | Fibrin DD(E) TRITC-Tn6 fluorescence polarization displacement;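 active means inhibition above a per-campaign cutoff: mean of compounds within control limits plus 3 SD, cut at about 15% in these data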;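 further: 0% = median of all compound wells on the plate and 100% = blocking peptide control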
ADAM10 inh – ADAM10 inhibition, QFRET primary screen; recombinant ADAM10, EDANS/DABCYL FRET peptide cleavage, 3 h; AID 720582; 370,000 compounds, 0.62% hits; inhibition, % at 7 µM; O14672;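 active means inhibition above a per-campaign cutoff equal to the mean of compounds falling between control-based bounds plus 3 SD, cut at about 20% in these data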;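 further: 0% = DMSO wells while the 100% control is not disclosed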
PLC-beta3 inh – blocks human PLC-beta3 enzyme activity. Q01970. Purified PLC-beta3, fluorogenic substrate, fluorescence. inhibition, % at 12.2 µM. 370,000 compounds, 0.18% hits. AID 720704; in the data active means inhibition above about 11%;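 further: 0% = median of compound wells on plate and 100% = full blocker control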
PLC-gamma1 inh – inhibitors of human phospholipase C gamma1. purified PLC-gamma1, fluorogenic substrate, fluorescence. inhibition, % at 12.2 µM. 370,000 compounds, 0.84% hits; in the data active means inhibition above about 9.5%
Target sequence (P19174 whole entry, looked up): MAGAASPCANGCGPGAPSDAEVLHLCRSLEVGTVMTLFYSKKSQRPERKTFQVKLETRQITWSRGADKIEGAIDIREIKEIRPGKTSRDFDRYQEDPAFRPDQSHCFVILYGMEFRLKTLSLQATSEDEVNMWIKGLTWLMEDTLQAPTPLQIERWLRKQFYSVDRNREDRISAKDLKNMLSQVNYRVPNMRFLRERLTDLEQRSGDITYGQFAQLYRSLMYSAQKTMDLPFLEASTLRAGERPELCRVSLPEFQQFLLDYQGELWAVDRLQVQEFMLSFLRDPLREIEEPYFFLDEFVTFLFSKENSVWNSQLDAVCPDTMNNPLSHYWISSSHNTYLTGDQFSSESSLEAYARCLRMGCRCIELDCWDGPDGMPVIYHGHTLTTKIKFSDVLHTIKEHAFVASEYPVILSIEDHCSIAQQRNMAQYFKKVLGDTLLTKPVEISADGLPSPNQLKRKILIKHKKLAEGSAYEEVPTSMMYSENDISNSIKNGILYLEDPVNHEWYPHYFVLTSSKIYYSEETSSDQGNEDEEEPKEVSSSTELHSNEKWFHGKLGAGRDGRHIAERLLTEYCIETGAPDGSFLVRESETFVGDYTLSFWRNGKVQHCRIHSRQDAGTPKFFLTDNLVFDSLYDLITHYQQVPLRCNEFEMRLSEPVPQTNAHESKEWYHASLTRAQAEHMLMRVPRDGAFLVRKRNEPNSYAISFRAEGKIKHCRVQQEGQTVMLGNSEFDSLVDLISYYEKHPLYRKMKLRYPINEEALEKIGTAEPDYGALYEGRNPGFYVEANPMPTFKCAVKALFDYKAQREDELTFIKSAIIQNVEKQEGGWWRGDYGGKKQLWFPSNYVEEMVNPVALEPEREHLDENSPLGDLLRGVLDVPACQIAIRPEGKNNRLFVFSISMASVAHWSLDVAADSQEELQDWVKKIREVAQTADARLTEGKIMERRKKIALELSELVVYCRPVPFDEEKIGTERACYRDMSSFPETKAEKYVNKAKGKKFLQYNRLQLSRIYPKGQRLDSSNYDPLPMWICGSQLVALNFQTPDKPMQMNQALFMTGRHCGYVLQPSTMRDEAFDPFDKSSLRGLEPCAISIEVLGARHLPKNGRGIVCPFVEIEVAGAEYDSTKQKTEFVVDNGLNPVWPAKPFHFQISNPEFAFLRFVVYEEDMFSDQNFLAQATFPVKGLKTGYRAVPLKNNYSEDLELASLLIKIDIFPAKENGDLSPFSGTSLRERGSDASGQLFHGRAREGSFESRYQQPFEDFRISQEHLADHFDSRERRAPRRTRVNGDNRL
ADAM10 counter – counter-screen for ADAM17 exosite inhibitors: inhibitors of human ADAM10; recombinant ADAM10, EDANS/DABCYL FRET peptide cleavage, 3 h; inhibition, % at 6.95 µM; 2,900 compounds, 47% hits; AID 743256; shares compounds with ADAM17 inh;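 active means mean inhibition over the triplicate runs exceeds the activity threshold set in the earlier primary screen, cut at about 20% in these data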;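 further: 0% = DMSO wells and 100% = marimastat wells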
ADAM17 confirm – human ADAM17 inhibition, confirmation | inhibition, % at 6.95 µM | shares compounds with ADAM17 inh | recombinant ADAM17, EDANS/DABCYL QFRET peptide cleavage | 2,900 compounds, 65% hits;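 active means mean inhibition across replicates above the hit cutoff set in the primary screen, cut at about 8.5% in these data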;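 further: 0% = DMSO wells and 100% = marimastat wells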
* = called active by the depositor; / = not tested or not shown.

SMILES	Tn7 DDE FP	ADAM17 inh	Tn6 DDE FP	ADAM10 inh	PLC-beta3 inh	PLC-gamma1 inh	ADAM10 counter	ADAM17 confirm
Cc1cc(C)c2sc(N(CCN(C)C)C(=O)c3ccc4ccccc4c3)nc2c1	-2	10*	-1	3	-8	5	8	8
N=C(N)c1ccc(OCCCCCOc2ccc(C(=N)N)cc2)cc1	8	-5	-6	-7	1	2	/	/
O=C1CCC[C@H]2C[C@H](NCc3ccc(Cl)c(Cl)c3)CC[C@]23CCCN13	-3	-3	2	-1	0	0	/	/
Cc1ccc(C(=O)OCC(=O)c2c[nH]c3ccccc23)cc1S(=O)(=O)N1CCOCC1	-2	10.0*	-1	-3	-3	-1	-7	3
COC(=O)C1=C(C(=O)OC)SC2(S1)C(C(=O)OC)=C(C(=O)OC)SC1=C2c2cccc(C)c2NC1(C)C	-2	13*	3	13	1	7	19	11*
CCc1cc(C(=O)OC)c(NC(=O)C2CC(=O)NN2Cc2ccccc2)s1 (centres undefined)	-1	9.3*	-2	5	-6	3	15	15*
O=C(CSc1nc2ccc(NC(=O)c3ccccc3C(=O)O)cc2s1)Nc1ccc(F)c([N+](=O)[O-])c1	-2	9.3*	-7	19	-9	5	-2	2
Cc1nn(CCCC(=O)Nc2cc(Oc3ccccc3)cc([N+](=O)[O-])c2)c(C)c1[N+](=O)[O-]	-1	12*	7	17	-1	1	39*	20*
O=C(NNC(=S)NCc1ccccc1)c1cccc([N+](=O)[O-])c1	-9	13*	-3	16	1	5	12	8
CCC(C)NC(=O)CN1C(=O)C2CCCCN2C(=O)c2ccccc21 (centres undefined)	1	-4	7	-13	0	-2	/	/
Cc1ccccc1OCCC(=O)OCC(=O)Nc1cc(S(=O)(=O)N2CCOCC2)ccc1Cl	-4	11*	-2	18	4	2	7	7
Cc1cc(-n2c(C)cc(C(=O)CSc3ncnc4ccccc34)c2C)no1	-2	-5	6	-9	-30	-26	/	/
COc1ccccc1CN(C)C[C@@H]1OCc2cnnn2CCCC(=O)N([C@H](C)CO)C[C@H]1C	-2	8.7*	-9	0	1	1	-2	-1
Cc1ccc[n+](-c2[nH]c(=O)sc2/C=N/N=C(\[O-])c2cccnc2)c1	-3	7	0	-3	1	6	/	/
CC(=O)NC12CC3CC(C1)CC(C(=O)Nc1nc4ccc(F)cc4s1)(C3)C2	-5	8.6*	2	-4	-9	-1	-2	2
O=C(NCCCN1CCN(c2ccc(F)cc2)CC1)Nc1ccccc1	6	1	-3	-4	1	2	/	/
Cc1onc(-c2ccccc2Cl)c1C(=O)Nc1ccc2c(c1)OCO2	0	10*	-2	2	6	4	11	9
Cc1cc(C(=O)NCc2cccs2)ccc1[N+](=O)[O-]	-4	-2	5	6	1	1	/	/
COc1ccc(C(=O)N2CCC(Oc3cccnc3)CC2)c(OC)c1	0	-5	6	-3	2	-1	/	/
Cc1cc(C(=O)CCC(=O)N(C)CC(=O)Nc2ccccc2Br)c(C)s1	-7	11*	-2	6	-1	5	-10	-1
Cc1ccc(NC(=S)NC(=O)c2c(-c3ccccc3Cl)noc2C)cc1	1	10.0*	7	11	0	3	26*	14*
CC(C)(C)NC(=O)C(c1ccc(-c2ccccc2)cc1)N(C[C@H]1CC[C@@H]([C@@H]2CC[C@H](CO)O2)O1)C(=O)c1cccc(Cl)c1 (some centres undefined)	4	1	0	-6	-1	3	/	/
C/C(CC(=O)Nc1ccc2c(c1)OCCO2)=N\NC(=O)c1cccc(O)c1	-2	2	1	6	-2	3	/	/
O=S(=O)(c1cccc(Cl)c1)N1CCN(S(=O)(=O)c2ccc3c(c2)OCCO3)CC1	-5	10*	-6	12	7	6	6	6
Cc1occc1C(=O)NNC(=O)COc1ccc(Br)cc1Br	-2	8.8*	2	12	2	2	-5	2
SMILES	Tn7 DDE FP	ADAM17 inh	Tn6 DDE FP	ADAM10 inh	PLC-beta3 inh	PLC-gamma1 inh	ADAM10 counter	ADAM17 confirm
O=C(CSc1nc2ccccc2[nH]1)N1c2ccccc2Sc2ccccc21	-6	12*	1	10	2	2	24*	14*
O=C(c1cccc(Cl)c1)N1CCN(c2ccc3c(c2)C2CC3CCN2C(=O)OCc2ccccc2)CC1 (centres undefined)	-4	4	-5	5	5	2	/	/
O=C(NC1CCN(C(=O)NC2CCCCC2)CC1)c1ccco1	1	-3	5	12	5	6	/	/
CCOC(=O)C1=C(O)/C(=C\c2cccs2)N=C1C	-5	10.0*	-8	16	-2	2	1	4
Cc1cc(S(=O)(=O)Nc2ccc(C(=O)N3CCN(c4ccccc4O)CC3)cc2)ccc1F	0	10.0*	5	17	0	4	16	8.6*
CC(C)CNC(=O)OCc1cn(Cc2cc(F)ccc2F)nn1	0	-7	9	-4	-3	0	/	/
O=C(Cc1ccc(Nc2nc3ccc(Br)cc3[nH]2)cc1)NCCc1cccs1	-5	8.9*	7	7	3	7	14	9.5*
Cc1ccc(COc2coc(CN3CCN(C(=O)c4ccco4)CC3)cc2=O)cc1	2	3	-11	-8	-3	1	/	/
O=C(Nc1nnc([C@@H]2C[C@H](O)[C@@H](CO)O2)s1)Nc1ccc(F)cc1F	-2	10*	1	5	3	5	2	2
CCn1cc(S(=O)(=O)Nc2ccccc2C(F)(F)F)cn1	-2	0	2	4	3	0	/	/
Cn1nc(C(F)(F)F)c(C(=O)Nc2ccc(F)cc2F)c1Sc1cccc(C(F)(F)F)c1	0	9.8*	-5	15	5	5	10	8
Cc1ccccc1NC(=O)Cn1nnc(-c2ccncc2)n1	3	-1	0	-7	0	0	/	/
